Results reported in ChEMBL document CHEMBL2057133, “A 20S combined with a 22R configuration markedly increases both in vivo and in vitro biological activity of 1α,25-dihydroxy-22-methyl-2-methylene-19-norvitamin D3” (J Med Chem, 2012).
Active and inactive are the calls of the source. The calls are words filed in the database; no cut-off is given here.

Key:
[1] = target: T1, Vitamin D3 receptor (Rattus norvegicus, UniProt P13053); test: Displacement of [3H]-1alpha,25(OH)2D3 from recombinant rat VDR after overnight incubation by scintillation counting
T1 sequence (P13053 whole entry): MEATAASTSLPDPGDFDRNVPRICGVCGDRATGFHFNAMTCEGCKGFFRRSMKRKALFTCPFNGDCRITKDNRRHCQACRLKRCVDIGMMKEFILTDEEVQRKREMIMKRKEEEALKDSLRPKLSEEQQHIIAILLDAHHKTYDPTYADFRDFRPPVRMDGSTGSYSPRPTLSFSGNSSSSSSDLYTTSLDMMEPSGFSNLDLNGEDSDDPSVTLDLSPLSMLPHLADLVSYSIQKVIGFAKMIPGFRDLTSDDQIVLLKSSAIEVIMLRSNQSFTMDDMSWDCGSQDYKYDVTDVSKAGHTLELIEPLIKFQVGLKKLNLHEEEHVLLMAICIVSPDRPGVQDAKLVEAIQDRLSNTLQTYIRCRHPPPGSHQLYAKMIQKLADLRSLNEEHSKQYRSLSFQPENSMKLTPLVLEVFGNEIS
Summary of the method: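 Competition assay using full-length recombinant rat VDR with radiolabeled 1α,25-(OH)2D3 at 1 nM. Ki was derived from dose-response curves using a Kd of 0.2 nM. Run in duplicate on two separate occasions.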

[2] = tested on: HL-60; test: Induction of human HL60 cell differentiation after 4 days by NBT reduction assay; type: functional; conditions: HL-60, 96 h, read-out: ED50 (the source's name)
[3] = tested on: HL-60; test: Ratio of 1alpha,25-(OH)2D3 ED50 to compound ED50 for induction of human HL60 cell differentiation; type: functional
Summary of the method: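 HL-60 promyelocyte differentiation to monocytes was scored as the percentage of cells reducing nitro blue tetrazolium. ED50 is the concentration giving 50% maturation, from dose-response curves; the experiment was done twice in duplicate. The ratio is the average of 1α,25-(OH)2D3 ED50 over analogue ED50.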

[4] = tested on: Rattus norvegicus; test: (§1) Calcium mobilization in vitamin-D deficient weanling Sprague-Dawley rat bone assessed as increase in serum calcium level at 32 to 35100 pmol, ip administered every 24 hrs for 4 consecutive days measured 24 hrs post last dose relative to vehicle treated control; type: functional, organism-based
Summary of the method: (§2)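 Male weanling Sprague-Dawley rats were fed Diet 11 (0.47% Ca) + AEK oil for 1 week, then 0.02% Ca + AEK oil for 3 weeks, then 0.47% Ca for 1 week, then 0.02% Ca for 2 weeks. Dosing began in the last week on 0.02% Ca: four daily intraperitoneal doses. Serum calcium was measured in neck blood 24 h after the last dose and expressed as the difference from vehicle controls. Mean ± SEM of 6 values.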

[5] = tested on: Rattus norvegicus; test: as §1, with “intestine” for “bone”, “serosal/mucosal” for “serum”, “dose by everted gut sac method” for “dose”; type: functional, organism-based
[6] = target: T2, Vitamin D3 receptor (Rattus norvegicus) (UniProt P13053); test: Activation of VDR-mediated 24-hydroxylase transcription in rat osteosarcoma cells after 16 hrs by luciferase reporter gene assay
T2 sequence (whole entry): T1 sequence (P13053 whole entry)

[7] = tested on: Rattus norvegicus; test: Calcium mobilization in vitamin-D deficient weanling Sprague-Dawley rat bone assessed as increase in serum calcium level at 32 to 2340 pmol, ip administered every 24 hrs for 4 consecutive days measured 24 hrs post last dose relative to vehicle treated control; type: functional, organism-based; summary of the method: as §2
[8] = tested on: Rattus norvegicus; test: Calcium mobilization in vitamin-D deficient weanling Sprague-Dawley rat intestine assessed as increase in serosal/mucosal calcium level at 32 to 2340 pmol, ip administered every 24 hrs for 4 consecutive days measured 24 hrs post last dose by everted gut sac method relative to vehicle treated control; type: functional, organism-based
[9] = tested on: Rattus norvegicus; test: Calcium mobilization in vitamin-D deficient weanling Sprague-Dawley rat bone assessed as increase in serum calcium level at 32 to 70200 pmol, ip administered every 24 hrs for 4 consecutive days measured 24 hrs post last dose relative to vehicle treated control; type: functional, organism-based; summary of the method: as §2
[10] = tested on: Rattus norvegicus; test: Calcium mobilization in vitamin-D deficient weanling Sprague-Dawley rat intestine assessed as increase in serosal/mucosal calcium level at 32 to 7020 pmol, ip administered every 24 hrs for 4 consecutive days measured 24 hrs post last dose by everted gut sac method relative to vehicle treated control; type: functional, organism-based

Row | Structure (SMILES) | Ki [1] [nM] | EC50 [2] [nM] | ED50 [6] [nM] | Ratio ED50 [3] | Activity [4] | Activity [5] | Activity [7] | Activity [8] | Activity [9] | Activity [10]
1 | C=C1[C@H](O)CC(=C/C=C2\CCC[C@]3(C)[C@@H]([C@@H](C)[C@@H](C)CCC(C)(C)O)CC[C@@H]23)C[C@H]1O | 10 | 20 | 4 | 0.1 | Active | Active |  |  |  | 
2 | C=C1[C@H](O)CC(=C/C=C2\CCC[C@]3(C)[C@@H]([C@H](C)[C@H](C)CCC(C)(C)O)CC[C@@H]23)C[C@H]1O | 0.2 | 10 | 5 | 0.2 | Active | Active |  |  |  | 
3 | C=C1[C@H](O)CC(=C/C=C2\CCC[C@]3(C)[C@@H]([C@@H](C)C(C)(C)CCC(C)(C)O)CC[C@@H]23)C[C@H]1O | 0.06 | 1 | 0.6 | 2 | inactive | inactive |  |  |  | 
4 | C=C1/C(=C\C=C2/CCC[C@]3(C)[C@@H]([C@H](C)CCCC(C)(C)O)CC[C@@H]23)C[C@@H](O)C[C@@H]1O |  |  |  |  |  |  |  |  | Active | Active
5 | C=C1[C@H](O)CC(=C/C=C2\CCC[C@]3(C)[C@@H]([C@H](C)C(C)(C)CCC(C)(C)O)CC[C@@H]23)C[C@H]1O | 0.02 | 0.9 | 0.03 | 2.2 | inactive | inactive |  |  |  | 

The next lines start with results.

Row | Ki [1] [nM] | EC50 [2] [nM] | ED50 [6] [nM] | Structure (SMILES) | Ratio ED50 [3] | Activity [4] | Activity [5] | Activity [7] | Activity [8] | Activity [9] | Activity [10]
6 | 0.1 | 0.9 | 0.2 | C=C1[C@H](O)CC(=C/C=C2\CCC[C@]3(C)[C@@H]([C@H](C)[C@@H](C)CCC(C)(C)O)CC[C@@H]23)C[C@H]1O | 2.2 | inactive | inactive |  |  |  | 
7 | 0.04 | 0.02 | 0.007 | C=C1[C@H](O)CC(=C/C=C2\CCC[C@]3(C)[C@@H]([C@@H](C)[C@H](C)CCC(C)(C)O)CC[C@@H]23)C[C@H]1O | 100 |  |  | Active | Active |  | 
8 |  | 0.08 | 0.007 | C=C1[C@H](O)CC(=C/C=C2\CCC[C@]3(C)[C@@H]([C@@H](C)CCCC(C)(C)O)CC[C@@H]23)C[C@H]1O [DP001] | 25 |  |  |  |  |  | 
